Experiments:
[1] = test system: Human immunodeficiency virus 1; test: Resistance index, ratio of Ki for HIV1 reverse transcriptase Y181I mutant to Ki for wild type HIV1 3B reverse transcriptase
How it was run: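 Initial velocities came from radioactive nucleotide incorporation into poly(rA)/oligo(dT) 10:1, sampled every 2 min. Inhibitor spanned 0.2–5 Ki, with Lineweaver-Burk and Dixon plots. Fold-resistance is Ki mutant / Ki wild type.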

[2] = molecular target: Human immunodeficiency virus type 1 reverse transcriptase (Human immunodeficiency virus 1, UniProt Q72547); test: Inhibition of wild type HIV1 3B reverse transcriptase
[3] = molecular target: Human immunodeficiency virus type 1 reverse transcriptase (Human immunodeficiency virus 1, UniProt Q72547, V179D); test: Inhibition of HIV1 reverse transcriptase V179D mutant
[4] = test system: Human immunodeficiency virus 1; test: Antiviral activity against HIV1 with reverse transcriptase K103N mutation in MT4 cells assessed as inhibition of viral induced cytopathic effect by MTT method; assay type: functional, organism-based; details: Human immunodeficiency virus 1, MT4
How it was run: (§1)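 MT-4 cells infected with the HIV-1 NNRTI-resistant mutant strain. Viable cells scored at day 5 post-infection by the MTT tetrazolium colorimetric method. […] Values are means ± SD from at least two experiments.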

[5] = molecular target: Human immunodeficiency virus type 1 reverse transcriptase (Human immunodeficiency virus 1, UniProt Q72547, K103N); test: Inhibition of HIV1 reverse transcriptase K103N mutant
[6] = test system: Human immunodeficiency virus 1; test: Antiviral activity against HIV1 with reverse transcriptase Y181C mutation in MT4 cells assessed as inhibition of viral induced cytopathic effect by MTT method; assay type: functional, organism-based; details: Human immunodeficiency virus 1, MT4; how it was run: as §1
[7] = test system: Human immunodeficiency virus 1; test: Antiviral activity against HIV1 with reverse transcriptase Y188L mutation in MT4 cells assessed as inhibition of viral induced cytopathic effect by MTT method; assay type: functional, organism-based; details: Human immunodeficiency virus 1, MT4
How it was run: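 MT-4 cells infected with the HIV-1 NNRTI-resistant mutant strain. Viable cells scored at day 5 post-infection by the MTT tetrazolium colorimetric method. Values are means ± SD from at least two experiments.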

[8] = molecular target: Human immunodeficiency virus type 1 reverse transcriptase (Human immunodeficiency virus 1, UniProt Q72547, L100I); test: Inhibition of HIV1 reverse transcriptase L100I mutant
[9] = Cytotoxicity against MT4 cells after 4 days by MTT method; assay type: cell-based; details: human
How it was run: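 Mock-infected (noninfected) MT-4 cells, run in parallel with the antiviral test. Viable cells read by the MTT tetrazolium colorimetric method. […] Means ± SD from at least two experiments. The top concentration was limited where compounds precipitated in the culture medium.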

[10] = molecular target: Human immunodeficiency virus type 1 reverse transcriptase (Human immunodeficiency virus 1, UniProt Q72547, Y188L); test: Inhibition of HIV1 reverse transcriptase Y188L mutant
[11] = test system: Human immunodeficiency virus 1; test: Antiviral activity against HIV1 NL43 in MT4 cells assessed as inhibition of viral induced cytopathic effect after 5 days by MTT method; details: Human immunodeficiency virus 1, NL43, MT4, 120 h
[12] = Resistance index, Ratio of EC50 for drug-resistant HIV1 with RT K103N mutation in MT4 cells to EC50 for HIV1 NL43 in MT4 cells
[13] = Selectivity index, ratio of CC50 for MT4 cells to EC50 for HIV1 NL43 infected MT4 cells; assay type: functional
[14] = Resistance index, Ratio of EC50 for drug-resistant HIV1 with RT Y181C mutation in MT4 cells to EC50 for HIV1 NL43 in MT4 cells
[15] = Resistance index, Ratio of EC50 for drug-resistant HIV1 with RT IRLL98 mutation in MT4 cells to EC50 for HIV1 NL43 in MT4 cells
[16] = test system: Human immunodeficiency virus 1; test: Antiviral activity against HIV1 with reverse transcriptase IRLL98 mutation in MT4 cells assessed as inhibition of viral induced cytopathic effect by MTT method; assay type: functional, organism-based
[17] = Inhibition of HIV1 reverse transcriptase Y1811 mutant; parameters: species or system Human immunodeficiency virus 1
How it was run: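 Recombinant HIV-1 RT Y181I mutant, purified to >95%, 10 min preincubation with inhibitor. Radioactive nucleotide incorporation into poly(rA)/oligo(dT) 10:1 was followed at varied nucleotide substrate levels, sampling every 2 min for initial velocities. Inhibitor spanned 0.2–5 Ki. Ki came from Lineweaver-Burk and Dixon plots. Means ± SD of at least three experiments.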

[18] = molecular target: Human immunodeficiency virus type 1 reverse transcriptase (Human immunodeficiency virus 1, UniProt Q72547, V106A); test: Inhibition of HIV1 reverse transcriptase V106A mutant
[19] = Resistance index, Ratio of EC50 for drug-resistant HIV1 with RT Y188L mutation in MT4 cells to EC50 for HIV1 NL43 in MT4 cells
[20] = test system: Human immunodeficiency virus 1; test: Antiviral activity against HIV1 NL43 in MT4 cells assessed as inhibition of viral induced cytopathic effect after 4 days by MTT method; assay type: functional, organism-based
[21] = Human immunodeficiency virus 1, MT4

Row | SMILES | Ratio Ki [1] | Ki [2] [nM] | Ki [3] [nM] | EC50 [4] [nM] | Ki [5] [nM] | EC50 [6] [nM] | EC50 [7] [nM] | Ki [8] [nM] | CC50 at 96 h [9] [nM] | Ki [10] [nM] | EC50 [11] [nM] | Ratio EC50 [12] | Ratio CC50/EC50 [13] | Ratio EC50 [14] | Ratio EC50 [15] | EC50 [16, 21] [nM] | Ki [17] [nM] | Ki [18] [nM] | Ratio EC50 [19] | also measured
1 | Cc1c(C(C)c2c(F)cccc2F)nc(SC2CCCC2)[nH]c1=O (stereo not given) | 180 | 5 | 250 | 225 | 30 | 97 | > 3000 | 300 | > 3000 | 1400 | 1 | 225 | >3000 | 97 | 120 | 120 | 900 | 500 |  | 
2 | Cc1c(C(C)c2c(F)cccc2F)nc(N(C)C)[nH]c1=O (stereo not given) | 40 | 100 | 2000 | 50 | 500 | 14 | 50 | 1000 | > 17000 | 500 | 0.3 | 167 | >56667 | 47 | 17 | 5 | 4000 | 100 | 167 | 
3 | O=c1cc(Cc2c(F)cccc2F)nc(N2CCSCC2)[nH]1 | 2 | 200 | 5000 | > 10000 | 1500 | > 10000 | > 10000 | 10000 | > 77000 | 1000 | 35 |  | >2200 |  |  | > 10000 | 400 | 500 |  | 
4 | CCCN(C)c1nc(C(C)c2c(F)cccc2F)c(C)c(=O)[nH]1 (stereo not given) | 42 | 30 |  | 10 | 170 | 0.6 | 30 | 180 | > 78000 | 1430 | 0.6 | 17 | >130000 | 1 | 1.7 | 1 | 1260 | 20 | 50 | 
5 | Cc1c(C(C)c2c(F)cccc2F)nc(N2CCSCC2)[nH]c1=O (stereo not given) |  | 60 | 20 | 1240 | 10000 | 30 | 860 | 5000 | > 71000 | 4000 |  | 413 | >23667 | 10 | 20 |  | > 20000 | 30 | 287 | EC50 [20]: 3 nM; EC50 ([16]; mt4): 60 nM
6 | CCc1c(C(C)c2c(F)cccc2F)nc(N(C)C)[nH]c1=O (stereo not given) | 100 | 50 | 30 | 250 | 2000 | 100 | 550 | 4000 | > 81000 | 10000 | 2 | 125 | >40500 | 50 | 440 | 880 | 5000 | 60 | 275 | 
7 | CN(C)c1nc(Cc2c(F)cccc2F)cc(=O)[nH]1 | 37 | 80 | 5000 | > 10000 | 3000 | 3600 | > 10000 | 10000 | > 94000 | 30000 | 23 |  | >4087 | 156 | 87 | 2000 |  | 500 |  | 
8 | CCN(C)c1nc(C(C)c2c(F)cccc2F)c(C)c(=O)[nH]1 (stereo not given) | 250 | 40 | 20 | 20 | 500 | 2 | 30 | 2500 | 81000 | 4000 | 0.3 | 67 | 270000 | 7 | 10 | 3 | 10000 | 20 | 100 | 
9 | Cc1c(C(C)c2c(F)cccc2F)nc(N(C)C(C)C)[nH]c1=O (stereo not given) | 21 | 40 |  | 6 | 80 | 0.7 | 40 | 10000 | > 81000 | 1190 | 0.5 | 12 | >162000 | 1.4 | 2 | 1 | 850 | 30 | 80 | 

— ChEMBL document CHEMBL1137561 (J Med Chem, 2007)
